Test results as given in ChEMBL document CHEMBL1155815, “Design, synthesis, and biological evaluation of Mannich bases of heterocyclic chalcone analogs as cytotoxic agents” (Bioorg Med Chem, 2008).
Values after ≈ are worked out from the molar mass of the structure shown. Active and inactive are the calls of the source. The rule behind the calls is not given here.

What was measured:
Assay type in all cases: functional, cell-based
[1] = tested on: KB; experiment: Cytotoxicity against human KB cells after 3 days by SRB assay; conditions: for EC50: 72 h
In short: (§1)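 Cells grown in RPMI-1640 with HEPES, 0.25% sodium bicarbonate, 10% FBS and kanamycin. Freshly trypsinized cells were seeded at 1500–7500 per well and compounds added from DMSO-diluted stock. After 3 days, attached cells were fixed with cold 50% TCA, stained with 0.4% SRB, and absorbance read after dye solubilization. EC50 = 50% growth reduction, averaged over ≥3 independent determinations.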

[2] = tested on: MCF7; experiment: Cytotoxicity against human MCF7 cells after 3 days by SRB assay; conditions: for EC50: MCF7, 72 h; in short: as §1
[3] = tested on: KB; experiment: Cytotoxicity against vinblastine-resistant human KB cells after 3 days by SRB assay; conditions: in the assay text read “vincristine-resistant” for “vinblastine-resistant”; for EC50: 72 h; in short: as §1
[4] = tested on: PC-3; experiment: Cytotoxicity against human PC3 cells after 3 days by SRB assay; conditions: for EC50: PC-3, 72 h; in short: as §1

Structure (SMILES)	EC50 [1] [µg/mL]	EC50 [2] [µg/mL]	EC50 [3] [µg/mL]	Activity [4]	Activity [1]	EC50 [4] [µg/mL]	Activity [2]	Activity [3]
CC(C)=CCOc1ccc(C(=O)/C=C/c2sccc2C)c(O)c1CN1CCOCC1	8.43 (≈ 19.7 µM)	3.19 (≈ 7.46 µM)	7.21 (≈ 16.9 µM)	inactive				
CCOc1cc(O)c(C(=O)/C=C/c2ccccc2)cc1CN1CCOCC1		5.24 (≈ 14.3 µM)	9.92 (≈ 27 µM)		inactive	6.72 (≈ 18.3 µM)		
O=C(/C=C/c1ccco1)c1ccc(O)c(CN2CCOCC2)c1	6.12 (≈ 19.5 µM)	4.87 (≈ 15.5 µM)	3.27 (≈ 10.4 µM)			7.43 (≈ 23.7 µM)		
O=C(/C=C/c1ccccn1)c1ccc(O)c(CN2CCOCC2)c1	0.73 (≈ 2.25 µM)	0.12 (≈ 0.37 µM)	0.3 (≈ 0.925 µM)			0.31 (≈ 0.956 µM)		
COc1cc(O)c(C(=O)/C=C/c2cccnc2)cc1CN1CCOCC1		0.1 (≈ 0.282 µM)	4.64 (≈ 13.1 µM)		inactive	0.84 (≈ 2.37 µM)		
COc1cc(O)c(C(=O)/C=C/c2cccs2)cc1CN1CCOCC1	7.75 (≈ 21.6 µM)	3.12 (≈ 8.68 µM)	6.25 (≈ 17.4 µM)			6.6 (≈ 18.4 µM)		
O=C(/C=C/c1ccncc1)c1ccc(CN2CCOCC2)c(O)c1	1.95 (≈ 6.01 µM)	1.23 (≈ 3.79 µM)	2.62 (≈ 8.08 µM)			1.87 (≈ 5.76 µM)		
COc1ccc(/C=C/C(=O)c2cc(CN3CCOCC3)c(OC)cc2O)cc1	9.6 (≈ 25 µM)	2.74 (≈ 7.15 µM)	6.58 (≈ 17.2 µM)			8.11 (≈ 21.2 µM)		
COc1ccc(/C=C/C(=O)c2cccc(C)c2)c(CN2CCOCC2)c1O	1.12 (≈ 3.05 µM)	0.42 (≈ 1.14 µM)	0.6 (≈ 1.63 µM)			0.66 (≈ 1.8 µM)		
O=C(/C=C/c1cccnc1)c1ccc(O)c(CN2CCOCC2)c1	2.11 (≈ 6.5 µM)	0.29 (≈ 0.894 µM)	0.69 (≈ 2.13 µM)			0.68 (≈ 2.1 µM)		
O=C(/C=C/c1ccccn1)c1ccc(CN2CCOCC2)c(O)c1	1.3 (≈ 4.01 µM)	0.43 (≈ 1.33 µM)	0.68 (≈ 2.1 µM)			0.83 (≈ 2.56 µM)		
Cc1ccsc1/C=C/C(=O)c1cccc(O)c1CN1CCOCC1	5.7 (≈ 16.6 µM)	1.12 (≈ 3.26 µM)	1.64 (≈ 4.78 µM)			2.73 (≈ 7.95 µM)		
O=C(/C=C/c1ccccc1)c1ccc(O)c(CN2CCOCC2)c1	2.11 (≈ 6.52 µM)	0.15 (≈ 0.464 µM)	0.69 (≈ 2.13 µM)			0.18 (≈ 0.557 µM)		
O=C(/C=C/c1ccccn1)c1ccc(O)c(CN2CCOCC2)c1O	1.54 (≈ 4.52 µM)	0.08 (≈ 0.235 µM)	0.8 (≈ 2.35 µM)			0.95 (≈ 2.79 µM)		
O=C(/C=C/c1cccs1)c1cccc(O)c1CN1CCOCC1	2.84 (≈ 8.62 µM)	1.66 (≈ 5.04 µM)	2.15 (≈ 6.53 µM)			1.09 (≈ 3.31 µM)		
O=C(/C=C/c1ccccn1)c1cc(CN2CCOCC2)c(O)c(CN2CCOCC2)c1	2.31 (≈ 5.45 µM)	1.34 (≈ 3.16 µM)	2.27 (≈ 5.36 µM)			1.72 (≈ 4.06 µM)		
CCOc1cc(O)c(C(=O)/C=C/c2sccc2C)cc1CN1CCOCC1				inactive	inactive		inactive	inactive
CC(C)Oc1ccc(C(=O)/C=C/c2cccs2)c(O)c1CN1CCOCC1	5.12 (≈ 13.2 µM)	0.66 (≈ 1.7 µM)	1.45 (≈ 3.74 µM)			2.8 (≈ 7.23 µM)		

Structure (SMILES)	EC50 [1] [µg/mL]	EC50 [2] [µg/mL]	EC50 [3] [µg/mL]	Activity [4]	Activity [1]	EC50 [4] [µg/mL]	Activity [2]	Activity [3]
COc1ccc(/C=C/C(=O)c2cccs2)c(CN2CCCCC2)c1O	2.93 (≈ 8.2 µM)	0.11 (≈ 0.308 µM)	2.09 (≈ 5.85 µM)			2.02 (≈ 5.65 µM)		
O=C(/C=C/c1cccs1)c1ccc(O)c(CN2CCOCC2)c1	5.14 (≈ 15.6 µM)	5.62 (≈ 17.1 µM)	2.58 (≈ 7.83 µM)			6.49 (≈ 19.7 µM)		
CCOc1cc(O)c(C(=O)/C=C/c2ccco2)cc1CN1CCOCC1		20 (≈ 56 µM)		inactive	inactive			inactive
CCOc1cc(O)c(C(=O)/C=C/c2ccc(C)o2)cc1CN1CCOCC1				inactive	inactive		inactive	inactive
O=C(/C=C/c1ccncc1)c1ccc(O)c(CN2CCOCC2)c1	0.74 (≈ 2.28 µM)	0.15 (≈ 0.462 µM)	0.41 (≈ 1.26 µM)			0.1 (≈ 0.308 µM)		
COc1cc(O)c(C(=O)/C=C/c2ccccc2)cc1CN1CCOCC1	14.9 (≈ 42.2 µM)	0.03 (≈ 0.0849 µM)	3.5 (≈ 9.9 µM)			0.78 (≈ 2.21 µM)		
CCOc1cc(O)c(C(=O)/C=C/c2cccnc2)cc1CN1CCOCC1		10.6 (≈ 28.8 µM)		inactive	inactive			inactive
COc1cc(O)c(C(=O)/C=C/c2ccco2)cc1CN1CCOCC1	13.5 (≈ 39.4 µM)	1.51 (≈ 4.4 µM)	8.12 (≈ 23.6 µM)			16.8 (≈ 48.9 µM)		
COc1ccc(/C=C/C(=O)c2cccnc2)c(CN2CCCCC2)c1O	6.14 (≈ 17.4 µM)	0.3 (≈ 0.851 µM)	2.64 (≈ 7.49 µM)			6.77 (≈ 19.2 µM)		
O=C(/C=C/c1ccccn1)c1ccc(CN2CCOCC2)c(O)c1CN1CCOCC1	0.82 (≈ 1.94 µM)	0.46 (≈ 1.09 µM)	0.71 (≈ 1.68 µM)			0.44 (≈ 1.04 µM)		
COc1ccc(C(=O)/C=C/c2ccccn2)c(O)c1CN1CCOCC1	3.41 (≈ 9.62 µM)	0.25 (≈ 0.705 µM)	1.13 (≈ 3.19 µM)			10.5 (≈ 29.7 µM)		
COc1ccc(/C=C/C(=O)c2ccco2)c(CN2CCCCC2)c1O	5.18 (≈ 15.2 µM)	0.47 (≈ 1.38 µM)	2.61 (≈ 7.64 µM)			3.07 (≈ 8.99 µM)		
O=C(/C=C/c1cccnc1)c1ccc(CN2CCOCC2)c(O)c1	2.17 (≈ 6.69 µM)	0.67 (≈ 2.07 µM)	1.17 (≈ 3.61 µM)			0.9 (≈ 2.77 µM)		
Cc1ccsc1/C=C/C(=O)c1cc(CN2CCOCC2)c(O)c(CN2CCOCC2)c1	9.92 (≈ 22.4 µM)	16.2 (≈ 36.6 µM)	12 (≈ 27.1 µM)			12.1 (≈ 27.3 µM)		
O=C(/C=C/c1ccccc1)c1cccc(O)c1CN1CCOCC1	0.83 (≈ 2.57 µM)	0.28 (≈ 0.866 µM)	0.36 (≈ 1.11 µM)			0.33 (≈ 1.02 µM)		
CC(C)Oc1cc(O)c(C(=O)/C=C/c2cccs2)cc1CN1CCOCC1	9.44 (≈ 24.4 µM)	0.24 (≈ 0.619 µM)	5.02 (≈ 13 µM)			4.04 (≈ 10.4 µM)		
CCOc1cc(O)c(C(=O)/C=C/c2ccccn2)cc1CN1CCOCC1	5.72 (≈ 15.5 µM)	4.13 (≈ 11.2 µM)	5.55 (≈ 15.1 µM)			3.14 (≈ 8.52 µM)		
O=C(/C=C/c1ccco1)c1cccc(O)c1CN1CCOCC1	5.63 (≈ 18 µM)	4.7 (≈ 15 µM)	5.77 (≈ 18.4 µM)			3.8 (≈ 12.1 µM)		
